Shown are actives, neighbours in structure and some others; about 1.9% of the full set was active somewhere.
PLC-gamma1 inh – blocks human PLC-gamma1 enzyme activity; 370,000 tested, 0.84% active; P19174; inhibition, % at 12.2 µM; purified PLC-gamma1, fluorogenic substrate, fluorescence; in the data active means inhibition above about 9.5%
DAGLB inh – diacylglycerol lipase beta (human) inhibition; Q8NCG7; HEK293T DAGLB membrane lysate, EnzChek fluorogenic substrate; inhibition, % at 5.17 µM; 340,000 tested, 0.059% active; AID 504411; in the data active means inhibition above about 34%
PLC-beta3 inh – blocks human PLC-beta3 enzyme activity; inhibition, % at 12.2 µM; Purified PLC-beta3, fluorogenic substrate, fluorescence; Q01970; 370,000 tested, 0.18% active
HGIII-sPLA2 inh – Blocks human group III sPLA2 activity | Q9NZ20 | QFRET BODIPY PC-A2 liposome hydrolysis, fluorescence | inhibition, % at 12.2 µM | 370,000 tested, 0.56% active;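 active means inhibition above mean plus 3 SD of compounds lying within the high and low control bounds, cut at about 19% in these data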
TbMetRS inhib – Trypanosoma brucei MetRS inhibition; purified T. brucei MetRS, ATP depletion, Kinase-Glo luminescence; inhibition, % at 11.9 µM; 360,000 tested, 0.4% active; AID 624268;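 active means inhibition above a per-plate cutoff of the control wells' mean inhibition plus 3 SD, cut at about 5.5% in these data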
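technique = Kinase-Glo luminescence, ATP depletion format | system = purified MetRS (methionyl-tRNA synthetase) enzyme from Trypanosoma brucei | timing = 15 min preincubation, 2 h reaction, all 25 °C | evaluation = percent inhibition versus plate control medians | dosing = single dose, 11.9 µM final nominal, 0.9% final DMSO | also added = substrates ATP, L-methionine and bulk Escherichia coli tRNA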
PLCg1 ctr – counter-screen for PLC-beta3 inhibitors: inhibitors of human PLC-gamma1. shares compounds with PLC-gamma1 inh. AID 743258. purified PLC-gamma1, fluorogenic substrate, fluorescence. inhibition, % at 12.3 µM. 3,300 tested, 3.1% active; in the data active means inhibition above about 9.5%
PLCb3 confirm – human PLC-beta3 inhibition, confirmation. shares compounds with PLC-gamma1 inh. purified PLC-beta3, fluorogenic substrate fluorescence. inhibition, % at 12.3 µM. 3,300 tested, 1% active
A number is an active result; i = inactive; nt = no result given. Unless noted, no stated cut-off is given here; in the data, active means inhibition above about 11%; inactive means the rest.

SMILES	PLC-gamma1 inh	DAGLB inh	PLC-beta3 inh	HGIII-sPLA2 inh	TbMetRS inhib	PLCg1 ctr	PLCb3 confirm
CC1=NN(Cc2ccccc2)C(=O)C1	12.8	i	i	i	i	i	i
O=C(NCC(c1ccccc1)c1ccccc1)[C@H](Cc1ccccc1)NC1(C(=O)NC2CCCCC2)CCCC1	i	nt	i	i	nt	nt	nt
CC1=NN(c2ccccc2)C(=O)C1	23.8	i	i	i	i	i	i
Cc1cc(NC(=O)C(C)SCC(=O)OC(C)C(=O)Nc2ccccc2C)no1 (stereo not given)	i	i	i	i	i	nt	nt
CCCC(O)(c1ccccc1)C(CN1CCOCC1)c1ccccc1 (stereo not given)	i	i	i	i	i	nt	nt
C[N+](C)(C)CCOC(N)=O	10.9	i	i	i	i	i	i
C[C@H]1[C@@H](C(=O)N2CCCC2)Cc2nc3ccccc3nc2C[C@@H]1c1ccccc1	i	nt	i	i	nt	nt	nt
Cn1c(=O)[nH]c(=O)c2c1nc(SCCN1CCOCC1)n2Cc1ccccc1	i	i	i	i	i	nt	nt
COC(=O)c1scc(C)c1-n1ccc(C(=O)C(=O)N(C)C)c1	i	i	12.7	i	i	i	i
COc1ccc(Cc2n[nH]c(=S)o2)cc1	i	i	i	i	i	nt	nt
CCOC(=O)C1(CCOc2ccccc2)CCN(Cc2cc(OC)c(O)c(OC)c2)CC1	i	i	i	i	i	nt	nt
Cc1c(C(=O)C(=O)N2CCN(Cc3ccc4c(c3)OCO4)CC2)c2ccccc2n1C	i	i	i	i	i	nt	nt
Cc1onc(C(=O)N2CCN(C(c3ccccc3)c3ccccc3)CC2)c1Br	i	nt	i	i	nt	nt	nt
N#C/C(=C\c1cc(O)c(O)c(O)c1)C(N)=O	18	i	i	i	i	i	i
O=C(N[C@H](C(=O)N1CCC[C@H]1C(=O)NCCc1ccccc1Cl)C1CCCCC1)c1ccc(Cl)c(Cl)c1	i	nt	i	i	nt	nt	nt
NC(=O)NC(=O)COC(=O)CCSc1ccccc1	i	i	11.0	i	i	i	i
O=C(OC1CCN(c2ncc(C(F)(F)F)cc2Cl)CC1)c1cccc(C(F)(F)F)c1	i	i	i	i	i	nt	nt
O=C(Nc1nc(-c2ccncc2)cs1)c1ccc(S(=O)(=O)N2CCOCC2)cc1	13	i	i	i	i	i	i
COC(=O)C(CN)CN1C(=O)c2ccccc2C1=O (stereo not given)	i	nt	i	i	nt	nt	nt
CC(=O)N1CCc2cc(S(=O)(=O)NC3CCN(C(=O)C(C)(C)C)CC3)ccc21	i	nt	i	i	nt	nt	nt
C[C@H]1COc2cc(Br)ccc2S(=O)(=O)N1Cc1cn(Cc2ccccc2)nn1	i	nt	i	i	nt	nt	nt
Cc1ccc(C(=O)NC(=S)NCC2CCCO2)cc1[N+](=O)[O-] (stereo not given)	i	i	i	i	i	nt	nt
C/C(=N\Nc1ccc(S(=O)(=O)N2CCOCC2)cc1[N+](=O)[O-])C(C)C	10.2	i	i	i	i	i	i
S=C(NC1CC1)N1CCc2ccccc2C1	i	i	i	i	i	nt	nt
Fc1ccc(-[n+]2nc(Nc3ccccc3)sc2-c2c(Cl)cccc2Cl)cc1	11.3	i	15.3	i	i	i	i
SMILES	PLC-gamma1 inh	DAGLB inh	PLC-beta3 inh	HGIII-sPLA2 inh	TbMetRS inhib	PLCg1 ctr	PLCb3 confirm
O=C(/C=C/c1ccccc1)OCC(=O)N1CCN(c2ccccc2)CC1	i	i	i	i	i	nt	nt
CSCCC(NC(=O)C12CC3CC(CC(C3)C1)C2)C(=O)OCC(=O)c1ccc(C)cc1 (stereo not given)	10.6	i	i	i	i	i	i
COc1ccc(OC)c(NC(=O)COC(=O)C2CCCCC2)c1	10.4	i	12.2	i	i	i	i
COC(=O)C1=C(C)N(Cc2cccc(C(F)(F)F)c2)C(=NCc2ccccc2C(F)(F)F)NC1c1ccc(Cl)cc1 (stereo not given)	i	nt	14	i	nt	i	i
CC(C)Cc1nnc(NC(=O)c2ccc(-n3cncn3)c([N+](=O)[O-])c2)s1	i	i	i	i	i	nt	nt
CCCCOc1ccc(C(=O)NC2CCCCN(Cc3cccc(C(F)(F)F)c3)C2=O)cc1 (stereo not given)	10	nt	i	i	nt	i	i
CCCCNC(=O)C1(C)CCCCN1C(=O)c1cc2ccccc2s1 (stereo not given)	i	nt	13.1	i	i	i	i
CCS(=O)(=O)Nc1c(C)n(C)n(-c2ccccc2)c1=O	9.6	i	i	i	i	i	i
O=C(NCc1ccccc1)C1=C[C@@H](c2ccc(C(F)(F)F)cc2)C[C@@H](OCCCCO)O1	i	i	i	i	i	nt	nt
COc1ccccc1CNC(=O)COC(=O)c1ccc(Cl)c(N)c1	i	i	i	i	i	nt	nt
COC(=O)[C@]1(CNC(C)=O)CC(=O)N(Cc2ccc(Cl)cc2)[C@@H]1c1ccc(OC)cc1	11	nt	i	i	nt	i	i
Cc1nc(C(F)(F)F)ccc1C(=O)N1CCCCCC1(C)C(=O)NCC(C)C (stereo not given)	15.5	nt	i	i	i	i	i
Cc1cccc(/C=N/n2c(-c3ccco3)n[nH]c2=S)c1	i	i	i	i	i	nt	nt
NC1=NC[C@H](Cc2ccc(O)cc2)N1CCc1cc(C(F)(F)F)cc(C(F)(F)F)c1	10.3	i	i	i	i	i	i
O=C(/C=C/c1ccc([N+](=O)[O-])cc1)NC1CC2CCC1C2 (stereo not given)	14.0	i	i	i	i	i	i
Cc1ccc(C(=O)NC2CCCCN(Cc3ccc(Cl)cc3)C2=O)c(C)c1 (stereo not given)	i	nt	i	i	nt	nt	nt
CCOc1ncccc1C(=O)OCC(=O)c1c(N)n(C)c(=O)n(C)c1=O	i	i	11	i	i	i	i
COC(=O)[C@]12C[C@H](CC(=O)N3CCN(C(=O)C4CC4)CC3)C(=O)N(Cc3ccc(Cl)cc3Cl)C1=C[C@H](C(C)C)O[C@@H]2C1CC1	i	nt	i	i	nt	nt	nt
CCCCC(=O)N1CCN(C(=O)c2ccc3nc(C)n(C4CCCC4)c3c2)CC1	i	nt	i	i	nt	nt	nt
Cc1ccccc1NC(=O)N1CCCC(c2nc(-c3ccc(C(C)C)cc3)no2)C1 (stereo not given)	10	i	i	i	i	i	i
CC(=O)Nc1nc2ncccn2c1-c1ccc(C)cc1	i	nt	i	i	nt	nt	nt
O=C1C(=C(I)I)c2ccccc2-c2ccccc21	33.7	i	i	i	i	39.1	i
COc1cc(OC)cc(C(=O)NC2CCN(Cc3nnnn3Cc3ccc(F)cc3)CC2)c1	i	i	i	i	i	nt	nt
CCn1c(O)c(N=NC(=O)c2ccc(CSc3nncn3C)cc2)c2ccccc21	11.2	i	i	i	i	i	i
O=S(=O)(NC1CCCCC1N1CCOCC1)c1ccc(Cl)cc1 (stereo not given)	11.7	i	i	i	i	i	i
Cc1ccc(NS(=O)(=O)c2c(F)cc(F)c(Cl)c2F)cc1S(=O)(=O)N1CCOCC1	9.8	i	i	i	i	i	i
C#CCNC(=O)C1=C[C@@H](c2ccccc2)C[C@@H](OCCCCO)O1	i	i	i	i	i	nt	nt
CCOC(=O)c1cnn(-c2nc(-c3ccccc3F)cs2)c1C(F)(F)F	9.8	i	i	i	i	i	i

Bioassay records deposited in PubChem by The Scripps Research Institute Molecular Screening Center.
